pIC50: −log10 of the molar value. The source made the active and inactive calls. The calls are words filed in the database; no cut-off is given here.
What was measured:
[1] = target: T1, Tyrosinase (Agaricus bisporus, UniProt O42713); experiment: Inhibition of mushroom tyrosinase
T1 sequence (O42713 whole entry): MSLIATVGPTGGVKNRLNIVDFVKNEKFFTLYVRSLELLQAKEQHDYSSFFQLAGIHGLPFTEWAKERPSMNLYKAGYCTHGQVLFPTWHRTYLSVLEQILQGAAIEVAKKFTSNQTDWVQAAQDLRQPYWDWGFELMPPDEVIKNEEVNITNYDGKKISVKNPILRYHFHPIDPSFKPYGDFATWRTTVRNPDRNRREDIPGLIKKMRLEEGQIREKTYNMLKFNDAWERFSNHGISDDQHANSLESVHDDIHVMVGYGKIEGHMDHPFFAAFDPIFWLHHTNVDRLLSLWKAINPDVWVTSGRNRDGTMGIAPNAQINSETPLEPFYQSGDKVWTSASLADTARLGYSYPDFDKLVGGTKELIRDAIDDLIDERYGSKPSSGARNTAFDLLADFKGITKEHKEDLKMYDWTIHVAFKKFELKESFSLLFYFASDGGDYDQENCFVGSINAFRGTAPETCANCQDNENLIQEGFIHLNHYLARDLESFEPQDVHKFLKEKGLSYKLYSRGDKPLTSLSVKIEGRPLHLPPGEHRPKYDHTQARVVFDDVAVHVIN

[2] = system: B16; experiment: Antimelanogenic activity in mouse B16 cells assessed as decrease in intracellular melanin level at IC50 after 4 days; type: functional; parameters: scale not given: the % may be the effect or the level left
[3] = system: B16; experiment: Antimelanogenic activity in mouse B16 cells assessed as decrease in intracellular melanin level after 4 days; type: functional, cell-based; settings: B16, 96 h
Method in brief: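 B16 cells in DMEM with 10% FBS and penicillin/streptomycin, seeded at 5000 cells/well and preincubated 24 h at 37 °C in 5% CO2. Cultured with IBMX (100 µM) with or without sample at 6.3–100 µM for 48 h, then in fresh medium under the same conditions for a further 48 h. Cells dissolved in 1 N NaOH at 90 °C for 1 h. Relative melanin read at 400 nm. Arbutin was the positive control.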

[4] = system: B16; experiment: Cytotoxicity against mouse B16 cells assessed as cell viability after 4 days by MTT assay; type: cell-based; settings: b16, 96 h
Method in brief: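 B16 cells were cultured as for the melanin assay: IBMX 100 µM and sample at 6.3–100 µM for 4 days. MTT (5 mg/mL solution) was added for 2 h, and the formazan was dissolved in DMSO. Absorbance was read at 550 and 700 nm. Viability was taken from the absorbance difference between samples and controls, in triplicate.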

[5] = system: B16; experiment: Inhibition of tyrosinase expression in mouse B16 cells after 1 hr by Western blotting; type: functional, cell-based
Method in brief: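 B16 cells were treated with sample at 50 and 75 µM plus 0.1 mM IBMX, then lysed. Lysates were run on 7.5% SDS–PAGE and transferred to PVDF, which was blocked 1 h in 5% skim milk. Anti-tyrosinase (1:2000) was applied overnight and anti-β-actin (1:2000) for 1 h, followed by HRP-conjugated secondary IgG.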

| Compound | pIC50 [1] | Activity [2] [%] | pIC50 [3] | further results |
| --- | --- | --- | --- | --- |
| COC(=O)C1=C2Nc3ccccc3[C@]23CC[N+]2([O-])C[C@H](C(C)=O)[C@H]1C[C@H]32 (some centres not stated) [ALPNEUMINE C] | < 4.00 | – | – | – |
| COC(=O)C1=C2Nc3c(O)cccc3[C@]23CCN2C[C@@H](C(C)=O)[C@H]1C[C@@H]23 [ALPNEUMINE D] | < 4.00 | – | – | – |
| COC(=O)C1=C2Nc3c(O)cccc3[C@]23CC[N+]2([O-])C[C@H](C(C)=O)[C@H]1C[C@H]32 (some centres not stated) [ALPNEUMINE A] | < 4.00 | – | – | – |
| COC(=O)[C@@]12CO[C@@]3(O)[C@H]1CCN1CC[C@H]3[C@@H]1c1c2[nH]c2ccccc12 [ALPNEUMINE F] | < 4.00 | – | – | – |
| CC[C@]12CCCN3CCc4c(n(c5ccccc45)[C@@](O)(C(=O)OC)C1)[C@@H]32 [VINCAMINE] | – | <50 | 4.16 | – |
| COC(=O)C1=C2Nc3c(O)cccc3[C@]23CCN2C[C@H](C(C)=O)[C@H]1C[C@@H]23 [ALPNEUMINE B] | < 4.00 | – | – | – |
| COC(=O)[C@@]12COCC[C@H]3[C@@H]1CC[N@+](C)([O-])[C@H]3c1c2[nH]c2ccccc12 [ALPNEUMINE H] | < 4.00 | – | – | – |
| CC[C@]12CCC[N+]3([O-])CCc4c(n(c5ccccc45)[C@@](O)(C(=O)OC)C1)[C@H]23 (some centres not stated) [ALPNEUMINE G] | < 4.00 | <50 | 4.23 | Activity [4]: Dose-dependent effect; Activity [5]: Active |
| CC[C@@]12C=C(C(=O)OC)n3c4c(c5ccccc53)CCN(CCC1)[C@H]42 [APOVINCAMINE] | – | <50 | 4.30 | – |
| COC(=O)C1=C2Nc3ccccc3[C@]23CCN2C[C@@H](C(C)=O)[C@H]1C[C@@H]23 [ALPNEUMINE E] | < 4.00 | – | 4.15 | – |

— ChEMBL document CHEMBL1166017, “Alpneumines A-H, new anti-melanogenic indole alkaloids from Alstonia pneumatophora” (Bioorg Med Chem, 2010)
